Results taken from ChEMBL document CHEMBL1146048, “Imidazo[1,2-a]pyrazin-8-ones, imidazo[1,2-d][1,2,4]triazin-8-ones and imidazo[2,1-f][1,2,4]triazin-8-ones as alpha2/alpha3 subtype selective GABA A agonists for the treatment of anxiety” (Bioorg Med Chem Lett, 2006).
Activity calls are given as the source filed them. The rule behind the calls is not given here.

How the values were obtained:
[1] = target: T1, GABA-A receptor; alpha-1/beta-3/gamma-2 (Homo sapiens, UniProt P14867+P18507+P28472); assay: Displacement of [3H]Ro-151788 from human recombinant GABA-Aalpha1 receptor plus beta3gamma2; format: protein-complex assay
T1 sequence (P14867 whole entry): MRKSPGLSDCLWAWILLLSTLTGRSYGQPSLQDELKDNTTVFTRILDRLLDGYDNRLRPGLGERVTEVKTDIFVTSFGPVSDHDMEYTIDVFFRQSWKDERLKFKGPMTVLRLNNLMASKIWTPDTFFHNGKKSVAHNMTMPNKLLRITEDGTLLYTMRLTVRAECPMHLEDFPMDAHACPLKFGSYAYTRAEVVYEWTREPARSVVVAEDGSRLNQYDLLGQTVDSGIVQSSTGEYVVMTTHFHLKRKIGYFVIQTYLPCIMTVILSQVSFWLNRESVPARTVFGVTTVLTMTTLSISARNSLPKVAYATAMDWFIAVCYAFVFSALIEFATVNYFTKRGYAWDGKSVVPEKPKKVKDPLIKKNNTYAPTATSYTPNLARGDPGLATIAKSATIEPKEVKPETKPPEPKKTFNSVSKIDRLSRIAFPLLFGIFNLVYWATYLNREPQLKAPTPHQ
T1 sequence (P18507 whole entry): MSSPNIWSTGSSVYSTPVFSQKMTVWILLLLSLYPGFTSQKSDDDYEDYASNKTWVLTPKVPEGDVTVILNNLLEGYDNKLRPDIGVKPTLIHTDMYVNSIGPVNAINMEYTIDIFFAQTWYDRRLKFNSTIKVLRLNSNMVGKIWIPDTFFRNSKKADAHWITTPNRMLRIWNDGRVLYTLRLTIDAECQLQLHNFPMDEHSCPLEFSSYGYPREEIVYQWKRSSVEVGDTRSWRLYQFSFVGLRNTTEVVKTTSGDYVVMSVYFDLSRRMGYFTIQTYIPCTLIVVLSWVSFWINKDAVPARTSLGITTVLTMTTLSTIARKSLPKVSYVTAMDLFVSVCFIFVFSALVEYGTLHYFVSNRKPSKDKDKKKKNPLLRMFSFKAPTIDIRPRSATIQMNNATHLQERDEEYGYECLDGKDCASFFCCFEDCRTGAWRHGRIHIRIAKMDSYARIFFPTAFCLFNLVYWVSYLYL
T1 sequence (P28472 whole entry): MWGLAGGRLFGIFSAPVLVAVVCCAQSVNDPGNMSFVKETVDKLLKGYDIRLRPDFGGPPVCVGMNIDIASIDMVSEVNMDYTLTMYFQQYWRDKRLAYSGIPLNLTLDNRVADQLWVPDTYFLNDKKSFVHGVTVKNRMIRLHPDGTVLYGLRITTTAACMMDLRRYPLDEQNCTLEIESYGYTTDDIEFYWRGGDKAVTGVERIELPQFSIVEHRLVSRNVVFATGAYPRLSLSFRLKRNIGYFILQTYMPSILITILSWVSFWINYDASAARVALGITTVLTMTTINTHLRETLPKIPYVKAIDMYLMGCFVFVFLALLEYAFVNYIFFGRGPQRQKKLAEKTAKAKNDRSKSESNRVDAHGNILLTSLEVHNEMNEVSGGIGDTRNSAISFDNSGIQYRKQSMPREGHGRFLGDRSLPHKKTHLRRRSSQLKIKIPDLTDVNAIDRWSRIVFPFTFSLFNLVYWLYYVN
Summary of the method: (§1)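 Stably expressed human recombinant αxβ3γ2 GABAA receptors (x = 1, 3 or 5), benzodiazepine site. Competition against 1.8 nM [3H]Ro15-1788. IC50 for inhibition of binding converted to Ki by Cheng–Prusoff. Mean of 3–6 determinations.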

[2] = target: T2, GABA-A receptor; alpha-3/beta-3/gamma-2 (Homo sapiens, UniProt P18507+P28472+P34903); assay: Displacement of [3H]Ro-151788 from human recombinant GABA-Aalpha3 receptor plus beta3gamma2; format: protein-complex assay; summary of the method: as §1
T2 sequence (P18507 whole entry): T1 sequence (P18507 whole entry)
T2 sequence (P28472 whole entry): T1 sequence (P28472 whole entry)
T2 sequence (P34903 whole entry): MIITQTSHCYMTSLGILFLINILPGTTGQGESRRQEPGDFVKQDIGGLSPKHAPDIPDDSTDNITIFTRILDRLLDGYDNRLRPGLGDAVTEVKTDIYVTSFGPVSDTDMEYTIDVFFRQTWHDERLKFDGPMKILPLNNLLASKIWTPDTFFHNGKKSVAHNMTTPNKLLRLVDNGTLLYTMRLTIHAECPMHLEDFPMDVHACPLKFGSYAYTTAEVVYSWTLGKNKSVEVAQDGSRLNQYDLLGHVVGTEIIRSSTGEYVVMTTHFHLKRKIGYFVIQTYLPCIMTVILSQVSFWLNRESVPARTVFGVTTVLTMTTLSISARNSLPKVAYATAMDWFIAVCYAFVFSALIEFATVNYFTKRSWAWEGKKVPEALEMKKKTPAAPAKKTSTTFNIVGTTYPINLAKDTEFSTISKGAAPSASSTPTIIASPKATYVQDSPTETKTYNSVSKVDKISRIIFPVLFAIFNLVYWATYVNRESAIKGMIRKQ

[3] = target: T3, GABA-A receptor; alpha-5/beta-3/gamma-2 (Homo sapiens, UniProt P18507+P28472+P31644); assay: Displacement of [3H]Ro-151788 from human recombinant GABA-Aalpha5 receptor plus beta3gamma2; format: protein-complex assay; summary of the method: as §1
T3 sequence (P18507 whole entry): T1 sequence (P18507 whole entry)
T3 sequence (P28472 whole entry): T1 sequence (P28472 whole entry)
T3 sequence (P31644 whole entry): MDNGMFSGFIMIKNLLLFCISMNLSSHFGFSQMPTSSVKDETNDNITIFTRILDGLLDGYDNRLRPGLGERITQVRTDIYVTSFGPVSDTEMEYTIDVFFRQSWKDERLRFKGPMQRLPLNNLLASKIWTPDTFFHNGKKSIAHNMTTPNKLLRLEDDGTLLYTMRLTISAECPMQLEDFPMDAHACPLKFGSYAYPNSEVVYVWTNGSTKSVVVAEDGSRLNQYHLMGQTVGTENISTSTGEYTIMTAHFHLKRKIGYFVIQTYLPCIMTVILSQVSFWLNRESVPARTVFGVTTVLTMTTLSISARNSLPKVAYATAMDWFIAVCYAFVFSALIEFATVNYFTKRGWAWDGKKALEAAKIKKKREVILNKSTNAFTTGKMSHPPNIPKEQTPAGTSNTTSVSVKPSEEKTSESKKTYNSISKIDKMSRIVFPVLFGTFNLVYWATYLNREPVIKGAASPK

[4] = target: GABA-A receptor; alpha-1/beta-3/gamma-2 (Homo sapiens) (UniProt P14867+P18507+P28472); assay: Efficacy against human recombinant GABA-Aalpha1 receptor plus beta-3-gamma-2 expressed in L(tk-) cells by whole cell patch clamp method; format: functional, cell-based
Summary of the method: (§2)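 Whole-cell patch clamp on L(tk-) cells stably expressing α1β3γ2 or α3β3γ2 GABAA receptors. Test compound modulation of current evoked by a sub-maximal (EC20) GABA concentration. Means of at least seven independent experiments.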

[5] = target: GABA-A receptor; alpha-3/beta-3/gamma-2 (Homo sapiens) (UniProt P18507+P28472+P34903); assay: Efficacy against human recombinant GABA-Aalpha3 receptor plus beta-3-gamma-2 expressed in L(tk-) cells by whole cell patch clamp method; format: functional, cell-based; summary of the method: as §2
[6] = target: GABA-A receptor; alpha-5/beta-3/gamma-2 (Homo sapiens) (UniProt P18507+P28472+P31644); assay: Efficacy against human recombinant GABA-Aalpha5 receptor plus beta-3-gamma-2 expressed in L(tk-) cells by whole cell patch clamp method; format: functional, cell-based
Summary of the method: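 Human α5β3γ2 GABA-A receptors stably expressed in L(tk-) cells; whole-cell patch clamp recording. Test compound applied against the current evoked by a sub-maximal GABA concentration (EC20), and efficacy expressed as the change in that current. Values are means of at least seven independent experiments.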

[7] = Bioavailability in rat; format: ADME, organism-based; conditions: in vivo
[8] = Plasma clearance in rat; format: ADME, organism-based
[9] = Half life in rat; format: ADME, organism-based; conditions: in vivo
[10] = target: T4, GABA-A receptor; anion channel (Rattus norvegicus) (UniProt O09028+P15431+P18506+P18508+P19969+P20236+P23574+P23576+P28471+P28473+P30191+P62813+P63079+P63138+Q91ZM7+Q9ES14); assay: Displacement of [3H]Ro-151788 from GABA-Aalpha receptor in rat po; format: functional
[11] = test system: Rattus norvegicus; assay: Anxiolytic activity in rat elevated plus maze assay at 3 mg/kg, po; format: functional, organism-based; design: dose 3 mg/kg
[12] = target: T4, GABA-A receptor; anion channel (Rattus norvegicus); assay: Receptor occupancy at BZ site of GABA-Aalpha receptor in rat at 3 mg/kg, po; format: functional, organism-based; design: dose 3 mg/kg
[13] = test system: Rattus norvegicus; assay: Activity in rat beam walking assay at 100 mg/kg, po; format: functional, organism-based; design: dose 100 mg/kg

Structure (SMILES)	Ki [1] [nM]	Ki [2] [nM]	Ki [3] [nM]	Efficacy [4] [%]	Efficacy [5] [%]	Efficacy [6] [%]	bioavailability [7] [%]	clearance [8] [L/h/kg]	half-life [9] [h]	ID50 [10] [mg/kg]	Activity [11]	Activity [12] [%]	Activity [13]
CCn1ccn2c(-c3ccc(F)c(-c4ccc(F)cc4C#N)c3)cnc2c1=O	0.28	0.9	0.15	-8	43	-4	38	1.02	5	0.7	Active	86	inactive
Cn1ccn2c(-c3ccc(F)c(-c4ccccc4C#N)c3)cnc2c1=O	0.53	0.7	0.1	27	51	–	–	–	–	–	–	–	–
CC(C)(O)c1ccn2c(-c3ccc(F)c(-c4cccnc4)c3)cnc2n1	1.4	–	0.52	–	–	–	–	–	–	–	–	–	–
CCn1ncn2c(-c3ccc(F)c(-c4ccc(F)cc4C#N)c3)cnc2c1=O	2.4	3.4	0.95	-19	-7	–	–	–	–	–	–	–	–
CC(C)(O)c1cnn2c(-c3ccc(F)c(-c4c(F)cccc4C#N)c3)cnc2n1	0.6	1.5	0.9	4	65	44	–	–	–	–	–	–	–
Cn1cnn2c(-c3ccc(F)c(-c4ccc(F)cc4C#N)c3)cnc2c1=O	2.5	4.6	4.8	-46	–	–	–	–	–	–	–	–	–
Cn1ccn2c(-c3ccc(F)c(-c4ccc(F)cc4C#N)c3)cnc2c1=O	0.7	1.9	0.39	-27	44	–	–	–	–	–	–	–	–
Cn1ncn2c(-c3ccc(F)c(-c4ccc(F)cc4C#N)c3)cnc2c1=O	6.5	4.7	2.3	-9	1	–	–	–	–	–	–	–	–
Cn1ccn2c(-c3ccc(F)c(-c4c(F)cccc4C#N)c3)cnc2c1=O	0.16	0.59	0.19	3	28	–	–	–	–	–	–	–	–
